Test results reported in ChEMBL document CHEMBL3865827, “A novel class of ethacrynic acid derivatives as promising drug-like potent generation of anticancer agents with established mechanism of action” (Eur J Med Chem, 2016).
Active and inactive are the calls of the source. The rule behind the calls is not given here.

Legend:
[1] = Cytotoxicity against human HL60 cells assessed as reduction in cell viability after 24 hrs by MTS assay; type: functional, cell-based; conditions: HL-60, 24 h
[2] = test system: HL-60; assay: Induction of necrosis in human HL60 cells assessed as increase in LDH release at 7 uM after 48 hrs by fluorescence assay; type: functional, cell-based
[3] = test system: HCT-116; assay: Induction of necrosis in human HCT116 cells assessed as increase in LDH release at 7 uM after 24 to 48 hrs by fluorescence assay; type: functional, cell-based
[4] = test system: HL-60; assay: Selectivity index, ratio of IC50 for Cyprinus carpio EPC to IC50 for human HL60 cells
[5] = Antiproliferative activity against human HL60 cells after 24 to 72 hrs by MTS assay; type: functional, cell-based; conditions: HL-60
Summary of the method: (§1)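 Cells plated, then dosed 24 h later with compounds in DMSO (1% final; controls DMSO alone), exposed 24 or 72 h. Proliferation inhibition measured as previously reported (MTS/NADH reagent). IC50 from duplicate experiments over 0.5 nM–100 µM. KB grown in D-MEM with 10% fetal calf serum, penicillin, streptomycin, fungizone, 5% CO2; other lines in complete RPMI. EPC are quiescent Cyprinus carpio endothelial progenitor cells.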

[6] = test system: HL60 (Homo sapiens); assay: Effect on 24 hrs pretreated human HL60 cells assessed as reduction in endogenous GSH content at 7 uM measured for 60 mins by fluorescence assay; conditions: HL-60
[7] = test system: KB; assay: Selectivity index, ratio of IC50 for Cyprinus carpio EPC to IC50 for human KB cells
[8] = Antiproliferative activity against human KB cells after 24 to 72 hrs by MTS assay; type: functional, cell-based; summary of the method: as §1
[9] = test system: MRC5; assay: Induction of necrosis in human MRC5 SV2 cells assessed as increase in LDH release at 7 uM after 24 to 48 hrs by fluorescence assay; type: functional, cell-based
[10] = test system: KB; assay: Induction of necrosis in human KB cells assessed as increase in LDH release at 7 uM after 24 to 48 hrs by fluorescence assay; type: functional, cell-based
[11] = Antiproliferative activity against Cyprinus carpio EPC after 24 to 72 hrs by MTS assay
[12] = test system: HL-60; assay: Antiproliferative activity against human HL60 cells at 7 uM after 24 hrs by viacount-reagent based FACS analysis
[13] = Cell cycle arrest in human HL60 cells assessed as accumulation at S phase at 2.5 uM after 24 hrs by propidium iodide-staining based FACS analysis (reference value: 48.9 %); type: functional; conditions: HL-60
Summary of the method: (§2)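 HL60 cells, 25,000 per well, exposed 24 and 48 h to 2.5 µM compounds; controls DMSO (1% final). Propidium iodide staining, flow cytometry; fractions in sub-G1, G0/G1, S and G2/M quantified.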

[14] = Antiproliferative activity against human HCT116 cells after 24 to 72 hrs by MTS assay; type: functional, cell-based; conditions: HCT-116
[15] = Cell cycle arrest in human HL60 cells assessed as accumulation at S phase at 2.5 uM after 48 hrs by propidium iodide-staining based FACS analysis (reference value: 52.6 %); type: functional; conditions: HL-60; summary of the method: as §2
[16] = Antiproliferative activity against human PC3 cells after 24 to 72 hrs by MTS assay; type: functional, cell-based; conditions: PC-3
[17] = Antiproliferative activity against human MCF7 cells after 24 to 72 hrs by MTS assay; type: functional, cell-based
[18] = Antiproliferative activity against human SKOV3 cells after 24 to 72 hrs by MTS assay; type: functional, cell-based; conditions: SK-OV-3
[19] = Cell cycle arrest in human HL60 cells assessed as accumulation at G0/G1 phase at 2.5 uM after 48 hrs by propidium iodide-staining based FACS analysis (reference value: 43.8 %); type: functional; conditions: HL-60; summary of the method: as §2
[20] = Antiproliferative activity against human OVCAR8 cells after 24 to 72 hrs by MTS assay; type: functional, cell-based; conditions: OVCAR-8
[21] = Cell cycle arrest in human HL60 cells assessed as accumulation at G2/M phase at 2.5 uM after 48 hrs by propidium iodide-staining based FACS analysis (reference value: 2.2 %); type: functional; conditions: HL-60; summary of the method: as §2
[22] = Cell cycle arrest in human HL60 cells assessed as accumulation at sub G1 phase at 2.5 uM after 24 hrs by propidium iodide-staining based FACS analysis (reference value: 2.6 %); type: functional; conditions: HL-60; summary of the method: as §2
[23] = Cell cycle arrest in human HL60 cells assessed as accumulation at G0/G1 phase at 2.5 uM after 24 hrs by propidium iodide-staining based FACS analysis (reference value: 43.5 %); type: functional; conditions: HL-60; summary of the method: as §2
[24] = Cell cycle arrest in human HL60 cells assessed as accumulation at G2/M phase at 2.5 uM after 24 hrs by propidium iodide-staining based FACS analysis (reference value: 5.1 %); type: functional; conditions: HL-60; summary of the method: as §2
[25] = Cell cycle arrest in human HL60 cells assessed as accumulation at sub G1 phase at 2.5 uM after 48 hrs by propidium iodide-staining based FACS analysis (reference value: 1.4 %); type: functional; conditions: HL-60; summary of the method: as §2
[26] = test system: HL-60; assay: Induction of apoptosis in human HL60 cells assessed as necrotic/late apoptotic cells at 5 uM after 24 hrs by Annexin V/7AAD-dual staining based FACS analysis (reference value: 0.6 %); type: functional
Summary of the method: (§3)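 HL60 cells treated 24 h with EA (10 or 50 µM) or derivatives (5 µM); controls vehicle only. Annexin V/7-AAD staining, flow cytometry; cells classed as dead, necrotic/late apoptotic, intact or early apoptotic, as percentages.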

[27] = test system: HL-60; assay: Induction of apoptosis in human HL60 cells assessed as early apoptotic cells at 5 uM after 24 hrs by Annexin V/7AAD-dual staining based FACS analysis; type: functional, cell-based; summary of the method: as §3
[28] = test system: HL-60; assay: Induction of apoptosis in human HL60 cells assessed as intact cells at 5 uM after 24 hrs by Annexin V/7AAD-dual staining based FACS analysis; type: functional, cell-based; summary of the method: as §3
[29] = test system: HL-60; assay: Induction of apoptosis in human HL60 cells assessed as caspase 3/7 activation at 5 uM preincubated for 24 hrs after 180 mins by fluorescence assay; type: functional, cell-based
Summary of the method: (§4)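 HL60 cells treated 24 h with EA (50 µM), derivatives (5 µM) or doxorubicin (50 nM, positive control), then caspase-3 activity assayed by fluorescence (ex 360, em 435 nm) at 0, 30, 60, 120 and 180 min. Rate from slope of linear phase, expressed as fold-activation over DMSO-treated HL60.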

[30] = test system: HL-60; assay: Induction of apoptosis in human HL60 cells assessed as dead cells at 5 uM after 24 hrs by Annexin V/7AAD-dual staining based FACS analysis (reference value: 0.1 %); type: functional
[31] = test system: HL-60; assay: Induction of apoptosis in human HL60 cells assessed as dead cells at 5 uM after 24 hrs by Annexin V/7AAD-dual staining based FACS analysis
[32] = test system: HL-60; assay: Induction of apoptosis in human HL60 cells assessed as early apoptotic cells at 5 uM after 24 hrs by Annexin V/7AAD-dual staining based FACS analysis (reference value: 7.7 %); type: functional; summary of the method: as §3
[33] = test system: HL-60; assay: Induction of apoptosis in human HL60 cells assessed as necrotic/late apoptotic cells at 5 uM after 24 hrs by Annexin V/7AAD-dual staining based FACS analysis
[34] = test system: HL-60; assay: Induction of apoptosis in human HL60 cells assessed as intact cells at 5 uM after 24 hrs by Annexin V/7AAD-dual staining based FACS analysis (reference value: 91.6 %); type: functional; summary of the method: as §3
[35] = test system: HL-60; assay: Induction of apoptosis in human HL60 cells assessed as caspase 3/7 activation at 50 nM preincubated for 24 hrs after 180 mins by fluorescence assay; type: functional, cell-based; summary of the method: as §4

Compound	IC50 [1] [nM]	Activity [2]	Activity [3]	Ratio IC50 [4]	IC50 [5] [nM]	GSH reduction activity [6]	Ratio IC50 [7]	IC50 [8] [nM]	Activity [9]	Activity [10]	IC50 [11] [nM]	Activity [12]	other results
C=C(CC)C(=O)c1ccc(OCC(=O)NCCc2ccc(OC)cc2)c(Cl)c1Cl	2400	Active	Active	2.8	1300	Active	4.6	800	Active	Active	3700	Active	–
C=C(CC)C(=O)c1ccc(OCC(=O)N2CCN(c3ccc(OP4(=O)OCCCO4)cc3)CC2)c(Cl)c1Cl	–	–	–	3.6	350	–	6.25	200	–	–	1250	–	Activity [13]: 47.1%; IC50 [14]: 1000 nM; Activity [15]: 30.7%; IC50 [16]: 500 nM; IC50 [17]: 900 nM; IC50 [18]: 3500 nM; Activity [19]: 41.7%; IC50 [20]: 1900 nM; Activity [21]: 0%; Activity [22]: 2.6%; Activity [23]: 40.7%; Activity [24]: 9.6%; Activity [25]: 27.6%
C=C(CC)C(=O)c1ccc(OCC(=O)N(C)CCc2ccc(OC)cc2)c(Cl)c1Cl	2300	Active	Active	3	1300	Active	5.7	700	Active	Active	4000	Active	–
C=C(CC)C(=O)c1ccc(OCC(=O)OCCc2ccc(O)cc2)c(Cl)c1Cl	2900	–	Active	2.65	1400	Active	4	900	Active	Active	3700	Active	Activity [26]: 10%; Activity [27]: Active; Activity [28]: Active; Activity [29]: Active; Activity [30]: 0.2%; Activity [31]: Active; Activity [32]: 42.5%; Activity [33]: Active; Activity [34]: 47.3%
COc1cccc2c1C(=O)c1c(O)c3c(c(O)c1C2=O)C[C@@](O)(C(=O)CO)C[C@@H]3O[C@H]1C[C@H](N)[C@H](O)[C@H](C)O1	–	–	–	–	–	–	–	–	–	–	–	–	Activity [35]: Active
